Runt-CBFb FRET: inhibitors of human RUNX1 Runt domain binding to CBFb. Cerulean-Runt/Venus-CBFb FRET ratio 530/480, 1 h. inhibition, % at 20 µM. AID 1496. Q01196+Q13951. 0.46% of 220,000 active;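 active means inhibition over about 50% at 20 µM in the single-dose screen, limit read from the data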;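 further: 0% = DMSO wells and 100% = excess unlabeled CBFb competitor control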
Target sequence (Q01196 whole entry, looked up, the tested form may be a part): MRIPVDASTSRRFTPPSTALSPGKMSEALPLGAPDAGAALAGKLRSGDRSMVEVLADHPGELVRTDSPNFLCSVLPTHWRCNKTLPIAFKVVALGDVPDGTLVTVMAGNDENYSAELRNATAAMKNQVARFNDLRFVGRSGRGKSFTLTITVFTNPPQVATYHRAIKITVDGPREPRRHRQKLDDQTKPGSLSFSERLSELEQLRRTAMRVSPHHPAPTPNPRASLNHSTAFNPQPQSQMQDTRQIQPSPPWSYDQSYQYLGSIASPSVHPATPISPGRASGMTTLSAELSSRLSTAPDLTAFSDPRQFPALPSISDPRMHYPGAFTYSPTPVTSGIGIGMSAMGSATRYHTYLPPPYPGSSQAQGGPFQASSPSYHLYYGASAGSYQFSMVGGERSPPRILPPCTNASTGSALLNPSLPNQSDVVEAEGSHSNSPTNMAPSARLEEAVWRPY
Target sequence (Q13951 whole entry, looked up, the tested form may be a part): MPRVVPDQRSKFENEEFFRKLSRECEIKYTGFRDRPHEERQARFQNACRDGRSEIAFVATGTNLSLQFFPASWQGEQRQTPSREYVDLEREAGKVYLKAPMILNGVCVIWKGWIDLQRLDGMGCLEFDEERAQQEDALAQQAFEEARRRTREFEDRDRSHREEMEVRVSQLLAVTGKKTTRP
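test system = Cerulean-Runt domain fusion protein, energy donor | probe or stimulus = Venus-CBFb binding partner, 100 nM | incubation = two 1 h room-temperature incubations shielded from light | detection = fluorescence energy transfer, 422 nm excitation, 530/480 nm emission | measure = loss of energy transfer signal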
EBV gp42 block: blocks Epstein-Barr virus glycoprotein 42 binding | inhibition, % (tested at 21.74 µM) | 0.42% of 220,000 active | Q1HVG2 | Fluorescence polarization binding assay, mP read-out
Runt-SMMHC FRET: inhibitors of human RUNX1 Runt domain binding to CBFb-SMMHC; Q01196+Q13951; Cerulean-Runt/Venus-CBFb-SMMHC FRET ratio 530/480, 1 h; inhibition, % at 20 µM; 0.74% of 220,000 active;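 active means mean inhibition across duplicate retests at 20 µM reaching about 50%, limit read from the data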;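 further: 0% = DMSO wells and 100% = wells with excess untagged CBFb-SMMHC; inhibitors lower the FRET ratio by blocking Runt binding to CBFb-SMMHC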
PKD1 inh: blocks activity of human protein kinase D1 | AID 797 | inhibition, % (test concentration not listed) | Q15139 | PKD1 kinase fluorescence polarization assay | 0.056% of 200,000 active
RanGTP-Impb inh: inhibitors of RanGTP-importin-beta interaction, primary screen, biochemical, FRET, CFP-Ran, YFP-importin-beta, homogeneous | cell-free CFP-Ran/YFP-importin-beta FRET ratio | inhibition, % (test concentration not listed) | 1.1% of 300,000 active | AID 2216;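 active means more than half of the replicate wells show a fall in the fluorescence ratio signal beyond about 16%, limit read from the data, passing the limit was not always enough; inconclusive means exactly half of the replicate wells pass the set limit; inactive means fewer than half of replicates pass the limit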;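 further: 0% = DMSO wells and 100% = Ran loaded with GDP instead of GTP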
MEX-5 binding: C. elegans MEX-5 TCR-2 RNA binding activity; MEX-5/FITC-TCR2 RNA binding, fluorescence polarization; active compounds read low; AID 1832; activity score (negative = inhibition of binding), % at 10 µM; 0.38% of 300,000 active; Q9XUB2;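 active means inhibition past about -25% in most replicates, and total fluorescence under double the plate's negative control median, limit read from the data; inconclusive means replicates evenly split on the limit, or fluorescence at least double controls; inactive means too little inhibition in most replicates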;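 further: 0% = DMSO and -100% = 5 µM competing unlabeled TCR2 RNA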
* = called active by the depositor; i = inactive; ? = inconclusive; · = no result shown; + = active, no number. Sampled rows, rich in hits. Any-hit rate of the full collection: about 2%. Unless noted, no stated cut-off is given here; in the data, active means inhibition above about 50%; inactive means the rest.

SMILES	Runt-CBFb FRET	EBV gp42 block	Runt-SMMHC FRET	PKD1 inh	RanGTP-Impb inh	MEX-5 binding
CCN(Cc1ccccc1)c1ccc(/C=C(\C#N)c2ccccn2)cc1	-125	-16	-59	0	6	-20
COc1ccc(N=Cc2c(O)n(-c3ccc(OC)cc3)c(=O)c3ccccc23)cc1	3	-8	90*	-4	5	-4
COC(=O)c1c(C(=O)OC)c(-c2ccc(F)cc2)n2c1CS(=O)(=O)C2	·	·	·	·	4	1
Cc1nn(-c2ccccc2)c(N2CCCC2)c1/C=N/NC(=O)c1cc(-c2cccnc2)nc2ccccc12	-11	-1	-10	-9	-3	-28*
O=C(Nc1ccsc1C(=O)O)c1ccccc1	·	·	·	·	-5	1
Cc1ccc2cccc(Oc3ncnc4scc(-c5ccc(Cl)cc5)c34)c2n1	-2	1	5	-3	0	-2
Cc1ccc(C(=O)NCc2ccccn2)cc1S(=O)(=O)N1CCCCC1	·	·	·	·	-3	3
CCOc1ccc2nc(NCCCNS(=O)(=O)c3ccccc3)c(C#N)cc2c1	80*	8	61*	-1	134*	-5
O=C1CS/C(=N\N=C\c2ccccc2Cl)N1CC1CC1	-1	-2	-3	·	0	-1
Cc1ccccc1-c1ccc(/C=C2/SC(N3CCOCC3)=NC2=O)o1	-21	37	-42	·	20*	?
O=C(Nc1ccccc1)C12CC3CC(C1)CC(n1cnc([N+](=O)[O-])n1)(C3)C2	-2	-10	4	-4	2	1
CCC(C)N1C(=O)/C(=C/c2c(NCCCOC(C)C)nc3c(C)cccn3c2=O)SC1=S (stereo not drawn)	-31	130*	-60	0	·	·
COc1ccc(C(=O)NCc2nnc(SCC(=O)NC3CCCC3)o2)cc1	·	·	·	·	0	1
CCOC(=O)Cn1c(=O)c(-c2ccccc2N)nc2ccccc21	1	-11	2	·	0	1
CC(C)(C)OC(=O)NC(Cc1ccccc1)C(=O)N1CCC(C(=O)NCC(=O)Nc2ccc(F)cc2)CC1 (stereo not drawn)	·	·	·	·	-5	-57*
CCC(C)n1c(=N)c(C#N)cc2c(=O)n3ccccc3nc21 (stereo not drawn)	92*	-11	95*	0	177*	?
CCOc1ccc2nc(NCCCNS(=O)(=O)c3ccc(F)cc3)c(C#N)cc2c1	·	15	·	-9	132*	-2
CCCCN(C)C1=CC2=CC(=C(C#N)C#N)CCC2CC1 (stereo not drawn)	28	-184	58*	-41	92*	?
Cc1ccc(N/C=C/C(=O)c2sc(-c3ccccc3)nc2C)cc1	-4	-30	-46	-17	0	-38*
CC(C)Cn1nc(NC(=O)C2CCCO2)c2cc3ccccc3nc21 (stereo not drawn)	21	·	39	0	27*	-2
O=C(NC1CCCC1)C(c1ccncc1)N(C(=O)Cc1cccs1)c1cccc(F)c1 (stereo not drawn)	·	·	·	·	-1	-1
CCC(=O)Oc1ccc2c(c1)O/C(=C\c1ccco1)C2=O	-114	32	81*	·	-21	-19
CC(=O)NNC(=O)c1sc(=S)n2c1[nH]c(=O)c1sccc12	-2	14	-44	-8	?	-49*
CN1CCC(=C2c3ccccc3C(O)c3ccccc32)CC1 (stereo not drawn)	3	-18	-3	·	4	0
Cc1nn(C)cc1S(=O)(=O)NCc1ccc2c(c1)OCO2	·	·	·	·	-5	1
SMILES	Runt-CBFb FRET	EBV gp42 block	Runt-SMMHC FRET	PKD1 inh	RanGTP-Impb inh	MEX-5 binding
COc1ccc(/C=C/C(=O)c2c(C)cc(C)[nH]c2=O)c2ccccc12	·	·	·	·	-15	-28*
COC(=O)Cn1ncc(N2CC(C)OC(C)C2)c(Cl)c1=O (stereo not drawn)	·	·	·	·	0	-1
CC(C)(C)NS(=O)(=O)c1ccc(CCC(=O)N2CCOCC2)cc1	2	-5	1	0	35*	1
Cc1nn(C)c2nc(-c3cccs3)cc(C(F)(F)F)c12	-3	-8	-3	1	-1	1
CCOc1ccc(CN2CCN(Cc3cc4ccccc4[nH]3)CC2CCO)cc1 (stereo not drawn)	4	-16	-7	-2	21*	-1
c1ccc(Nc2ncnc3sccc23)cc1	·	·	·	·	7	-1
CCOC(=O)c1ccc[n+](CC(=O)c2ccccc2)c1	-3	3	-9	-5	25*	5
CCOC(=O)C1CCCc2c1[nH]c1c(C(N)=O)cccc21 (stereo not drawn)	1	2	4	-7	25*	2
Cc1ccccc1-c1nnc(NC(=O)c2ccc(N3C(=O)CCC3=O)cc2)s1	-1	3	-4	-12	-2	-4
CCOc1ccc(C(C)=O)cc1CN1C(=O)c2ccccc2S1(=O)=O	·	·	·	·	0	-2
N/C(=N\O)c1ccccc1N1CCCCC1	1	7	0	-5	2	1
CC(NC(=O)c1cc2c(=O)n3ccccc3nc2n(CC2CCCO2)c1=N)c1ccccc1 (stereo not drawn)	·	·	·	·	+	-7
CCOc1cc(/C=C(\C#N)C(=O)Nc2ccc(S(N)(=O)=O)cc2)ccc1OCCN1CCOCC1	·	·	·	·	5	0
COc1cc2c(cc1OC)C1(NCC2)C(=O)Nc2ccccc21 (stereo not drawn)	-4	-14	-7	2	0	-6
CC1CC(C(=O)Nc2ccccc2)C(=O)O1 (stereo not drawn)	·	·	·	·	?	4
O=c1[nH]c(=O)c2nc(-c3ccc(Cl)cc3)cnc2[nH]1	20	0	·	-1	94*	-3
CCN(CC)C1=CC2=CC(=C(C#N)C#N)CCC2CC1 (stereo not drawn)	4	-62	83*	-40	·	?
CCCNC(=O)Cn1c(=O)/c(=C\c2ccc(-c3cccc([N+](=O)[O-])c3)o2)s/c1=C\C(=O)C(C)(C)C	-4	69*	-177	-5	-4	-2
Cc1nnsc1C(=O)N1CCC(CO)(Cc2ccccc2Cl)CC1	-1	-12	1	·	0	-2
CCOC(=O)CN1C(=O)S/C(=C/c2ccc(OC)c([N+](=O)[O-])c2)C1=O	2	8	-4	-5	-3	1
Nc1ccc2nc3c(=O)n(CCc4ccccc4)c(=O)[nH]c3nc2c1	i	174*	-154	·	-371	-52*
CN(C)S(=O)(=O)c1cccc(NC(=S)N/N=C/c2cc(Br)ccc2O)c1	3	-19	81*	·	5	-3
COc1cc(C(=O)NCCNc2nc3c(C)c(C)ccc3cc2C#N)cc(OC)c1OC	·	·	·	·	2	2
Cc1nn(C)cc1/C=C/C(=O)c1ccccc1	1	20	2	-8	3	1

Bioassay records from PubChem.
